SKN-1 block – blocks SKN-1 activity in C. elegans; C. elegans VP596 Pgst-4::GFP/RFP ratio, acrylamide-induced, 24 h; inhibition, % at 21.8 µM; 0.49% of 360,000 active;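 active means interference check ratio from 0.5 to 1.5 plus GFP to RFP signal ratio inhibition reaching or exceeding a fixed threshold, cut at about 30% in these data, passing the limit was not always enough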
Rce1 inh – blocks yeast Ras-converting enzyme; Q03530; 0.27% of 290,000 active; calls only; yeast membranes, quenched prenylated peptide cleavage fluorescence;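 active means fall in fluorescence gain of 50% or more versus controls, with final raw signal at or below 3038400; inconclusive means same 50% fall but final raw signal above 3038400; inactive means fall in fluorescence gain under 50%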;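 further: plate controls were neutral control wells for no effect and wells lacking membranes for full effect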
Myeloid diff MLP – promotes myeloid progenitor differentiation; calls only at 10 µM; ER-HoxA9 myeloid progenitors, lysozyme-GFP differentiation, flow cytometry; AID 624256; 1% of 360,000 active;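 active means normalized GFP-positive differentiation at or above the plate's own cutoff, the solvent-only control mean plus 3 SD; inconclusive means no clear call, values can overlap the other calls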;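 further: cells exposed to compound for four days before flow analysis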
T cell HTS – T cell immune modulators affecting CD8 T cell-vesicle binding; 2C CD8+ T cell-vesicle binding, flow cytometry; stronger effect = lower value; response (vesicle binding), % at 7 µM; 0.068% of 330,000 active; AID 2052;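 active means response, share of CD8 T cells binding vesicles, and their 90th percentile fluorescence all below set limits, cut at about 80% in these data, passing the limit was not always enough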;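 further: values below 100% mean blocked vesicle binding to the CD8+ T cells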
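System: murine 2C transgenic CD8+ T lymphocytes; also added: QL9-loaded Drosophila micro-vesicles; times: binding 1.5 h at 37 °C; measured by: flow cytometry, PE anti-B7-1 (FL2) versus Alexa647 anti-CD8 (FL8), PFA-fixed; control set: Peptide-free naked vesicles (low) and QL9 vesicles with 0.7% DMSO vehicle (high)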
GRK2 aptamer HTS – blocks RNA aptamer binding to human GRK2; bead flow cytometry, FAM-aptamer displacement from GRK2; inhibition of aptamer binding, % at 10 µM; 0.59% of 330,000 active;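 active means inhibition of aptamer binding above 40%, roughly 3 SD of noise, on plates passing a quality check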;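 further: median bead fluorescence of bound FAM aptamer so fluorescent compounds give negative values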
Target sequence (P25098 whole entry, looked up): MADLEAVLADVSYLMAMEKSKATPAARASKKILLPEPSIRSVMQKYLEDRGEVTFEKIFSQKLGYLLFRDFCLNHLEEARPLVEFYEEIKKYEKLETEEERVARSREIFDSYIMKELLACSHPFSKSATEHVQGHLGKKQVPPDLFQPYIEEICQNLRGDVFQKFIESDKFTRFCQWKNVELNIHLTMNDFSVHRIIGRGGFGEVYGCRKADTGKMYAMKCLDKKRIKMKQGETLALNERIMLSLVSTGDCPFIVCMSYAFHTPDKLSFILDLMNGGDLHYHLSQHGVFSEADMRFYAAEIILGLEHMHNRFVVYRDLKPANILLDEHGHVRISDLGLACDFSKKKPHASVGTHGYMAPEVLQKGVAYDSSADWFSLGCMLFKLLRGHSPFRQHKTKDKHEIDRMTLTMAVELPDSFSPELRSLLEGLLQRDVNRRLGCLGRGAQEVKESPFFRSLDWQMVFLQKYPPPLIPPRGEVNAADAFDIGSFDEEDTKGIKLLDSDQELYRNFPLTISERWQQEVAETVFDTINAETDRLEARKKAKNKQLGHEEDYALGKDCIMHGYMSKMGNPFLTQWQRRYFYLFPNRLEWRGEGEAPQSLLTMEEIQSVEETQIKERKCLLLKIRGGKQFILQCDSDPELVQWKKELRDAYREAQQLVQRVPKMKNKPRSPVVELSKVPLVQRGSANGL
Rin1 Abl inh – human Rin1-Abl interaction inhibition; P00519+Q13671; TR-FRET Rin1/Abl binding, biochemical; inhibition, % at 7.35 µM; 0.4% of 360,000 active; AID 588664; in the data active means inhibition above about 5%, passing the limit was not always enough
GRK2 inh confirm – human GRK2 inhibition confirmation, cherry pick 1 | 4% of 2,000 active | aptamer displacement, % at 10 µM | bead-bound GRK2, FAM-aptamer displacement, flow cytometry | shares compounds with GRK2 aptamer HTS;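 active means aptamer displacement above 40%, near three times the noise of non-fluorescent compounds, on plates passing quality checks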;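 further: negative values mostly reflect intrinsic compound fluorescence rather than true enhancement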
Aptamer quench SP – aptamer fluorescence quenching in GRK2 counter-screen | Carboxyfluorescein RNA aptamer on beads, flow cytometry quenching; stronger effect = lower value | AID 504580 | fluorescence response (% of DMSO), % at 10 µM | shares compounds with GRK2 aptamer HTS | 2,000 tested, under 10 active;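 active means compounds that quench the bead-bound fluorescent RNA probe, cutting fluorescence to under half of the solvent control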;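 further: counterscreen run without GRK2 so only probe quenching by compound is measured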
GRK2 CP2 – human GRK2 inhibition confirmation, cherry pick 2; shares compounds with GRK2 aptamer HTS; bead-bound GRK2, FAM-aptamer displacement, flow cytometry; inhibition of aptamer binding, % at 10 µM; 360 tested, under 10 active; AID 504782;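 active means inhibition of aptamer binding above 40%, about triple the noise seen with nonglowing compounds, on plates passing quality control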;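 further: negative values mostly come from compounds that fluoresce themselves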
FAM quench SP – counter-screen for GRK2 binding hits: quenchers of fluorescent RNA aptamer | fluorescence response vs DMSO, % at 10 µM | shares compounds with GRK2 aptamer HTS | AID 588494 | 360 tested, under 10 active | carboxyfluorescein RNA aptamer beads, flow cytometry quenching; stronger effect = lower value;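 active means response vs DMSO under 50%, meaning signal dropped by over half, treated as fluorescence quencher; inconclusive means no clear call, values can overlap the other calls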;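 further: labelled aptamer on streptavidin beads without GRK2 as a quench counter-screen; 100% = bead fluorescence of DMSO wells and lower means quenching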
An asterisk follows results filed as active. An excerpt weighted towards active compounds, which were near 2.6% of everything screened.

What do the screens show for `COC(=O)c1cccc2c1NC(=O)C2=O`?
SKN-1 block: 22; Rce1 inh: inactive; Myeloid diff MLP: inactive; T cell HTS: 636; GRK2 aptamer HTS: 71*; Rin1 Abl inh: -3; GRK2 inh confirm: 1; Aptamer quench SP: 103

Results for COCCNc1nc(N2CCCCC2)c2cnn(C)c2n1 ?
SKN-1 block: -1; Rce1 inh: inactive; Myeloid diff MLP: inactive; T cell HTS: 430; GRK2 aptamer HTS: 0; Rin1 Abl inh: 4

What do the screens show for `O=C(NCCc1ccc(F)cc1)c1cccc2c1C(=O)c1ccc(N3CCC(Cc4ccccc4)CC3)cc1S2(=O)=O`?
SKN-1 block: 9; Myeloid diff MLP: active; T cell HTS: 280; GRK2 aptamer HTS: 5; Rin1 Abl inh: 3; GRK2 inh confirm: 2; Aptamer quench SP: 109

What do the screens show for `O=C(O)c1cc(O)c2c(c1)[C@H]([C@H]1c3cc(C(=O)O)cc(O)c3C(=O)c3c(O[C@@H]4O[C@H](CO)[C@@H](O)[C@H](O)[C@H]4O)cccc31)c1cccc(OC3O[C@H](CO)[C@@H](O)[C@H](O)[C@H]3O)c1C2=O` (some centres undefined)?
SKN-1 block: 4; Rce1 inh: inactive; Myeloid diff MLP: inactive; T cell HTS: 849; GRK2 aptamer HTS: 99*; Rin1 Abl inh: 12; GRK2 inh confirm: 30; Aptamer quench SP: 95

Results for CCSc1nc2sc3c(c2c(=O)n1CC)CCC3 ?
SKN-1 block: -1; Rce1 inh: inactive; Myeloid diff MLP: inactive; T cell HTS: 211; GRK2 aptamer HTS: 3; Rin1 Abl inh: -1; GRK2 CP2: 16; FAM quench SP: 99

Results for N=c1c(C(=O)NC2CCCCC2)cc2c(=O)n3ccccc3nc2n1Cc1ccccc1 ?
SKN-1 block: -12; Rce1 inh: inactive; Myeloid diff MLP: inactive; T cell HTS: 318; GRK2 aptamer HTS: 3; Rin1 Abl inh: 1

What do the screens show for `O=C(NCCc1ccccc1)C1CCCN1C(=O)Nc1ccccc1` (centres undefined)?
SKN-1 block: 6; Rce1 inh: inactive; Myeloid diff MLP: inactive; T cell HTS: 168; GRK2 aptamer HTS: 0; Rin1 Abl inh: 3

Results for Cc1ccc2cc(C3C(C#N)=C(N)Oc4c3ccc3cccnc43)c(=O)[nH]c2c1 (centres undefined) ?
SKN-1 block: -1; Rce1 inh: inactive; Myeloid diff MLP: inconclusive; T cell HTS: 265; GRK2 aptamer HTS: 97*; Rin1 Abl inh: 4; GRK2 inh confirm: -3; Aptamer quench SP: 110

Results for N/C(=N\OC(=O)C1CCCCC1)c1ccccn1 ?
SKN-1 block: 2; Rce1 inh: inactive; Myeloid diff MLP: inactive; T cell HTS: 308; GRK2 aptamer HTS: 83*; Rin1 Abl inh: -2; GRK2 inh confirm: -5; Aptamer quench SP: 101

Results for CCC(=O)N1c2ccc(S(=O)(=O)CCC(=O)NCc3cccs3)cc2CC1C (centres undefined) ?
SKN-1 block: 43*; Rce1 inh: inactive; Myeloid diff MLP: inactive; T cell HTS: 375; GRK2 aptamer HTS: 0; Rin1 Abl inh: -1; GRK2 CP2: -9; FAM quench SP: 101

What do the screens show for `Cc1ccc(C2C3=C(CCCC3=O)Nc3nc(SCC(=O)NCc4ccco4)[nH]c(=O)c32)cc1` (centres undefined)?
SKN-1 block: 0; Rce1 inh: inactive; Myeloid diff MLP: inactive; T cell HTS: 443; GRK2 aptamer HTS: 2; Rin1 Abl inh: 3; GRK2 CP2: 14; FAM quench SP: 101

What do the screens show for `COc1ccc(NC(=O)c2ccccc2NC(=O)CSc2ccc(Cl)cc2)cc1`?
SKN-1 block: 10; Rce1 inh: inactive; Myeloid diff MLP: inactive; T cell HTS: 485; GRK2 aptamer HTS: 47*; Rin1 Abl inh: 2; GRK2 inh confirm: 0; Aptamer quench SP: 106

Results for O=C(O)CN1C(=O)C2C3CC(C2C1=O)C1C(c2ccc(Cl)cc2)c2sc(=O)[nH]c2SC31 (centres undefined) ?
SKN-1 block: 2; Myeloid diff MLP: inactive; T cell HTS: 360; GRK2 aptamer HTS: 0; Rin1 Abl inh: -1

What do the screens show for `CC1Sc2ccc(S(=O)(=O)CCC(=O)NCc3ccc(Cl)cc3)cc2NC1=O` (centres undefined)?
SKN-1 block: -6; Rce1 inh: inactive; Myeloid diff MLP: inactive; T cell HTS: 348; GRK2 aptamer HTS: 48*; Rin1 Abl inh: 0; GRK2 inh confirm: 2; Aptamer quench SP: 103; GRK2 CP2: 31; FAM quench SP: 98

How did O=C(Cc1cccc(NC(=O)C2CCN(C(=O)C3CC3)CC2)c1)Nc1cccc(C(=O)N2CCOCC2)c1 do in these assays?
SKN-1 block: 19; Myeloid diff MLP: inactive; Rin1 Abl inh: 2

How did O=C(N/N=C/c1ccc(Cl)cc1)c1ccc2c(c1)OCO2 do in these assays?
SKN-1 block: -1; Rce1 inh: inactive; Myeloid diff MLP: inactive; T cell HTS: 69; GRK2 aptamer HTS: 59*; Rin1 Abl inh: 0; GRK2 inh confirm: -9; Aptamer quench SP: 120

Results for COc1ccccc1-c1noc(CCCC(=O)Nc2ccc(C(N)=O)cc2)n1 ?
SKN-1 block: -8; Rce1 inh: inactive; Myeloid diff MLP: inactive; T cell HTS: 270; GRK2 aptamer HTS: 0; Rin1 Abl inh: -2

How did CCCC(=O)Oc1ccc(-c2nccc(C(OC)OC)n2)cc1 do in these assays?
SKN-1 block: -3; Rce1 inh: inactive; Myeloid diff MLP: inactive; T cell HTS: 167; GRK2 aptamer HTS: 1; Rin1 Abl inh: 3

Results for Cc1cc(C)cc(Nc2c(F)c(F)c(F)c(F)c2C(=O)O)c1 ?
SKN-1 block: -10; Rce1 inh: inactive; Myeloid diff MLP: inactive; T cell HTS: 326; GRK2 aptamer HTS: 89*; Rin1 Abl inh: 2; GRK2 inh confirm: -2; Aptamer quench SP: 89

What do the screens show for `CC/C(=N\Nc1ccnc2cc(Cl)ccc12)c1ccc(O)cc1`?
SKN-1 block: 7; Rce1 inh: inactive; Myeloid diff MLP: inactive; T cell HTS: 411; GRK2 aptamer HTS: 1; Rin1 Abl inh: 1

Results for COc1cc(/C=C(/NC(C)=O)C(=O)O)cc(Cl)c1OCc1ccc(Br)cc1 ?
SKN-1 block: -2; Myeloid diff MLP: inactive; T cell HTS: 412; GRK2 aptamer HTS: 80*; Rin1 Abl inh: -1; GRK2 inh confirm: 4; Aptamer quench SP: 94

What do the screens show for `CCC1(O)CCCC2C3CCC4CC(=O)CCC4(C)C3C(=O)CC21C` (centres undefined)?
SKN-1 block: -1; Myeloid diff MLP: inactive; Rin1 Abl inh: -1

Results for O=C(CN1CCc2ccccc2C1)Nc1ccccc1C(F)(F)F ?
SKN-1 block: -10; Myeloid diff MLP: inactive; T cell HTS: 312; GRK2 aptamer HTS: 48*; Rin1 Abl inh: 0; GRK2 inh confirm: 4; Aptamer quench SP: 93

Screening results: PubChem, several laboratories
